Sampled rows, rich in hits. Any-hit rate of the full collection: about 2.3%.
CSN inh: inhibitors of human CSN-mediated cullin deneddylation | Q92905 | Purified CSN, SCF-Nedd8-OG deneddylation, fluorescence polarization | inhibition, % at 12.5 µM | 0.38% of 360,000 active | AID 651999;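 active = pattern-corrected inhibition above about 35%, with an unprinted fluorescence ratio check between 0.5 and 1.5, limit read from the data, passing the limit was not always enough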;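 also: 0% = enzyme with substrate and 100% = substrate without enzyme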
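Assay system: purified human Csn5 enzyme expressed in HEK293T cells; measure: % inhibition; also added: SCFSkp2-Nedd8OG substrate at 10 nM final; technique: fluorescence polarization; times: reaction 90 min, room temperature; medium: Tris buffer pH 7.5, NaCl, DTT, Tween-20, trehalose, ovalbumin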
SKN-1 block: blocks SKN-1 activity in C. elegans | C. elegans VP596 Pgst-4::GFP/RFP ratio, acrylamide-induced, 24 h | inhibition, % at 21.8 µM | 0.49% of 360,000 active;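 active = interference check ratio from 0.5 to 1.5 plus GFP to RFP signal ratio inhibition reaching or exceeding a fixed threshold, cut at about 30% in these data, passing the limit was not always enough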
MT1-MMP act inh: MT1-MMP (human) activation inhibition | P50281 | HT1080 RFP-PRO-GFP cells, GFP/RFP ratio fluorescence, overnight; percent of plate control window, DMSO zero | GFP/RFP ratio change, % at 20 µM | 0.061% of 360,000 active | AID 651647;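 active = GFP/RFP ratio change of at least 30% with cell ATP level not reduced by more than half and red fluorescence within 50% of control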
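Test system: HT1080 RFP-PRO-GFP cells; Benchmarks: DMSO and RFP-L50D-GFP cell wells; Timing: cells overnight before dosing, compound overnight, 37 °C, 5% CO2; Compound: one 20 µM compound dose with 1% DMSO; Read-out: GFP/RFP fluorescence ratio.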
Rpn11 block: blocks the human proteasome subunit Rpn11; human 26S proteasome, Ub4-pepOG fluorescence polarization; 20S core pre-blocked with epoxomicin; O00487; 0.59% of 360,000 active; inhibition, % at 20 µM;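 active = inhibition at 20 µM, scaled to each plate's controls, above about 33%, limit read from the data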
Target sequence (O00487 whole entry, looked up): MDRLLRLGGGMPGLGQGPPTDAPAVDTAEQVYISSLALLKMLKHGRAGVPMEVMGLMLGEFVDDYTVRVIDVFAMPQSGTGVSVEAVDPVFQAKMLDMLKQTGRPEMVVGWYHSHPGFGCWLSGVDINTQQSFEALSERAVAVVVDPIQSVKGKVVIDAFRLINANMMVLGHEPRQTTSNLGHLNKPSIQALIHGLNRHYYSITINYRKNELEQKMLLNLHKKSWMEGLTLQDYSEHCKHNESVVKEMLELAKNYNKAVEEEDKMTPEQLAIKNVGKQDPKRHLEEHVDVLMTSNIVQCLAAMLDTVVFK
SUMO1 PPI mod: alters human SUMO1 binding to SIM partners; P63165; 0.33% of 360,000 active; AID 602429; inhibition, % at 20 µM; SUMO1 binding to a labelled peptide, TR-FRET, 1 h; in the data active = inhibition above about 37%
Target sequence (P63165 whole entry, looked up): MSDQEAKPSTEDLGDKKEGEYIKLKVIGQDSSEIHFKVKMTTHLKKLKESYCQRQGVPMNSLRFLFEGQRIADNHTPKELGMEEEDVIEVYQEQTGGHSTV
DNMT1 block: inhibitors of human DNMT1; P26358; DNMT1 molecular beacon, Hinp1I cleavage, fluorescence; inhibition (reported as % activation of signal), % at 10 µM; 0.83% of 360,000 active; AID 588458; in the data active = inhibition above about 50%
Beacon interf DR: shows spectral interference in the DNMT1 beacon assay | AID 602382 | 200 tested, under 10 active | shares compounds with DNMT1 block | molecular beacon fluorescence, spectral interference counter-screen | IC50, µM; call rule not given here
DNMT1 confirm: DNMT1 inhibition confirmation, single concentration. 8% of 2,300 active. DNMT1 molecular beacon HinP1I cleavage, fluorescence. inhibition, % at 10 µM. shares compounds with DNMT1 block;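 active = average inhibition of at least 30% in the single-concentration confirmation test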
DNMT1 interf: beacon fluorescence artifact counter-screen; shares compounds with DNMT1 block; DNMT1 molecular beacon spectral interference counterscreen, fluorescence 485/520; activation (fluorescence interference), % at 10 µM; 1% of 2,300 active; AID 602387;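 active = activation of at least 30% at 10 µM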;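 also: DNMT1 catalytic domain with a HinP1I cleavage step and a FAM/dabcyl DNA beacon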
Rpn11 confirm: Rpn11 inhibition confirmation, single concentration; shares compounds with Rpn11 block; AID 602318; purified human 26S proteasome, Ub4-pepOG fluorescence polarization; proteasome pretreated with epoxomicin; 29% of 1,900 active; inhibition, % at 20 µM
MMP-2 counter: counter-screen for RPN11 inhibitors: inhibition of human MMP-2. shares compounds with Rpn11 block. recombinant MMP-2, FRET peptide cleavage fluorescence. AID 602330. 4% of 1,900 active. inhibition, % at 20 µM;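 also: human MMP-2 activated beforehand with APMA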
Thrombin inh: counter-screen for RPN11 inhibitors: inhibition of bovine thrombin | shares compounds with Rpn11 block | bovine thrombin cleavage of Ub4-pepOG, fluorescence polarization | inhibition, % at 20 µM | 13% of 1,900 active;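 active = mean inhibition at least 40% at 20 µM, or signal 3 deviations below plate average, so some actives read negative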;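 also: plate controls were thrombin with DMSO for no effect and buffer wells lacking thrombin for full effect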
An asterisk follows results filed as active; · = not tested or not shown. Rule as the data show it, unless noted: active = inhibition above about 40%; inactive = the rest.

SMILES	CSN inh	SKN-1 block	MT1-MMP act inh	Rpn11 block	SUMO1 PPI mod	DNMT1 block	DNMT1 confirm	DNMT1 interf	Rpn11 confirm	MMP-2 counter	Thrombin inh	others
COc1cc(/C=N/NC(=O)c2cc(-c3ccco3)nc3ccccc23)cc(OC)c1O	3	6	2	3	-7	-11	·	·	·	·	·
COc1ccc2nc(SCC(=O)Nc3ccc(S(=O)(=O)N4CCCC4)cc3)c(C#N)cc2c1	10	40*	-42	40*	-37	-4	·	·	21	-35	3
CCCCn1c(/N=C/c2ccc(N(C)C)cc2)nc2ccccc21	17	8	3	52*	-2	-3	·	·	72*	-14	59*
COC(=O)[C@]12CCCCC=C1N(Cc1ccco1)C(=O)[C@H](CC(=O)N1CCCCC1)C2	-7	-6	1	·	4	·	·	·	·	·	·
NCCCC[C@H]1CN=C(N)N1CC1CCCCC1	2	8	-7	34*	-4	0	·	·	-12	-3	47*
CN(CCC#N)C(=O)COC(=O)c1c2c(nc3ccccc13)/C(=C/c1ccco1)CC2	45	2	0	71*	15	100*	21	13	45*	30	25
COc1cccc(CN2CCC(C)(Oc3cccc(Cl)c3)C2)c1OC (stereo not drawn)	0	0	-2	-3	-2	3	·	·	·	·	·
COc1ccc(OCC(=O)NNC(=O)c2cccs2)cc1	-7	21	0	125*	-1	2	·	·	-29	-41	-22
COc1ccc(Br)cc1CNc1ccc2[nH]c(=O)[nH]c2c1	-4	13	0	-6	6	-10	·	·	·	·	·
O=C(Nc1nc(-c2cc(F)ccc2F)cs1)C1=COCCO1	-4	22	4	1	-1	-3	·	·	·	·	·
CSc1ccc(/C=N/NC(=O)CN2CCN(Cc3ccc(Cl)cc3)CC2)cc1	-14	-11	3	-9	3	-4	·	·	·	·	·
CC(C)c1c(C(=O)Nc2ccccc2)c(-c2ccccc2)c(-c2ccc(F)cc2)n1CC[C@@H](O)C[C@@H](O)CC(=O)O	-3	11	3	8	-2	-11	·	·	·	·	·
COC(CNC(=O)c1cccnc1)OC	-1	0	-2	-1	-1	2	·	·	·	·	·
Cc1cccc(N=C2NC(=O)S/C2=C\c2ccco2)c1	3	2	-9	-18	-1	30	·	·	·	·	·
CC(C)COc1ccc(-c2nn(-c3ccccc3)cc2/C=C2/SC(=S)N(CC(=O)O)C2=O)cc1	13	0	-2	49*	21	65*	67*	-9	41*	-23	49*	Beacon interf DR=>99
COc1cc(/C=C2\NC(=S)N(C)C2=O)ccc1O	34	3	-49	73*	-46	-1	·	·	54*	49*	43*
